Reference: PubChem BioAssay
Calls of active or inactive are those of the source.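 The calls were made as follows, unless noted: active = viability at or below 10% of carrier control in both of two separate runs; inconclusive = viability at or below 10% in only one of the two runs; inactive = the rest.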

What was measured:
[1] = Her2 expression decrease, cell viability multiplex – SKBR3 breast tumor cells, AlphaScreen, ATP viability, primary screen (AID 461;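 active = Her2 level under about 52% in both replicate screens, with viability over 70% of control, limit read from the data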;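 as to Her2 level: lower value means less Her2 protein in the cells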;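 as to viability: percent of carrier control wells set as 100% viability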); conditions: SKBR3 Her2 protein level, 18-24 h, measured here: SKBR3 viability, ATP luminescence, at 10 µM
[2] = target: Receptor tyrosine-protein kinase erbB-2 (Homo sapiens) (UniProt P04626); test: as above; conditions: 18-24 h, at 10 µM, stronger effect = lower value
[3] = reduced viability of SK-BR-3 breast cancer cells – cell-based, 24 h, human, pilot screen (AID 572); conditions: SK-BR-3 viability, CellTiter-Glo luminescence, at 10 µM, stronger effect = lower value;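 also: compound exposure lasted between 18 and 24 h rather than exactly 24 h; 100% = carrier-treated control wells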
[4] = HUVEC growth inhibition – cell-based, human, primary screen (AID 575;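 active = viability at or below 30% in both replicate assays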;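 also: 100% = median of untreated cell wells with 0.1% DMSO on each plate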); conditions: HUVEC proliferation, CellTiter-Glo luminescence, 72 h; at 10 µM; stronger effect = lower value
Summary of the method: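 Test system: HUVEC primary cells. Quantity: 1250 endothelial cells in each well. Dosing: single-point 10 µM, DMSO 0.1% final. Incubation: 72 h treatment at 37 °C. Measured by: CTG luminescence. Control set: DMSO cell controls and MePR drug controls. Plate: collagen-coated 384-well format.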

[5] = H69AR cell proliferation blockers – human, duplicate replicates, primary screen (AID 580;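 active = viability at or under a set limit in both replicates, limit being median viability minus 3 SD, cut at about 48% in these data, passing the limit was not always enough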;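 also: 100% = mean luminescence of untreated wells and 0% = no signal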); conditions: H69AR lung tumor cells viability, ATP luminescence, 72 h; at 10 µM; stronger effect = lower value
[6] = MRP1 drug-resistance reversers in H69AR cells – cell-based, doxorubicin co-treatment, pilot screen (AID 601;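 active = viability loss from added drug above about 55%, and viability with drug at most 40%, in both replicates, limit read from the data, passing the limit was not always enough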); conditions: CellTiter-Glo, 72 h, at 10 µM; for differential viability (reversal): stronger effect = higher value
[7] = yeast transport mutant growth inhibition pilot in 384-well plates, post-Golgi transport modulator project (AID 636; in the data active = inhibition above about 31%); conditions: absorbance 615 nm, about 18 h, stronger effect = higher value
[8] = growth suppression of yeast trafficking mutant, preliminary HTS, modulators of trafficking downstream of Golgi apparatus project, 1536-format plate, OD 615 nm (AID 637; in the data active = inhibition above about 30%); conditions: yeast transport mutant growth, absorbance 615 nm, 18 h; stronger effect = higher value
[9] = H69AR cells + 2 uM doxorubicin, measured here: viability with 2 uM doxorubicin, stronger effect = lower value
[10] = H69AR cells, compound alone cytotoxicity

Sequence of Receptor tyrosine-protein kinase erbB-2 (Homo sapiens) (P04626 whole entry, looked up): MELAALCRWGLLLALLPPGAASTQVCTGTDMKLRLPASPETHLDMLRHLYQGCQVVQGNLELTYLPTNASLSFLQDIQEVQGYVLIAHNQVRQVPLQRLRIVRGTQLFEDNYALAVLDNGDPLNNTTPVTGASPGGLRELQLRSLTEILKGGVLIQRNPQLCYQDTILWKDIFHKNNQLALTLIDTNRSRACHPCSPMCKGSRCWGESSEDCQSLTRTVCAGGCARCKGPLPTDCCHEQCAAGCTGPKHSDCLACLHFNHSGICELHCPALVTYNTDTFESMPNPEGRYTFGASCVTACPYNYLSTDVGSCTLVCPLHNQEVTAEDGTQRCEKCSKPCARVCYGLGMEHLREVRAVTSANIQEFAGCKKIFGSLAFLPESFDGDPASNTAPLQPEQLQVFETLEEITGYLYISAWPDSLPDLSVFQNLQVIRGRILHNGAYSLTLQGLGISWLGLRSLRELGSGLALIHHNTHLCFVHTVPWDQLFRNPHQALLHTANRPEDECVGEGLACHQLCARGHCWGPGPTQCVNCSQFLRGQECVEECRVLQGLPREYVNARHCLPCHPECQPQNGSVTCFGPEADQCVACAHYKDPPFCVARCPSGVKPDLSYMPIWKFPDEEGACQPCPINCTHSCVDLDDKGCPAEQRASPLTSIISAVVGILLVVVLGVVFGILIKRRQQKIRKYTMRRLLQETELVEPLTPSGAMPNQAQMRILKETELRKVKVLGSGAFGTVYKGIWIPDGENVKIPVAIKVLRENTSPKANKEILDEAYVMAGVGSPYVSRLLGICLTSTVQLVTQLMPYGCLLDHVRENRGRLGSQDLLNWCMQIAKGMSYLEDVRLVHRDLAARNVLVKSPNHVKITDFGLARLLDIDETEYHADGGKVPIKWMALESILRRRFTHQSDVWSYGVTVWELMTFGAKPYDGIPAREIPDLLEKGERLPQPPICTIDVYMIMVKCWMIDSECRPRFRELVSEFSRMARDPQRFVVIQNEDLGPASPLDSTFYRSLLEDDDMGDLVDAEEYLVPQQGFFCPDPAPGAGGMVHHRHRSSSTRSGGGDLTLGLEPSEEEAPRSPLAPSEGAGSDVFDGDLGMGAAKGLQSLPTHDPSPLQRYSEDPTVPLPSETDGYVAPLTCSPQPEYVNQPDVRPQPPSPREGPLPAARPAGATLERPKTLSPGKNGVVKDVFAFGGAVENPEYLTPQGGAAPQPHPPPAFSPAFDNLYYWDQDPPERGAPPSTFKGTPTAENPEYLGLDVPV

Structure (SMILES) | viability [1] [%] | Her2 level [2] | viability [3] | viability [4] | viability [5] | differential viability (reversal) ([6]; H69AR cells + 2 uM doxorubicin) | viability [6, 9] [%] | viability [6, 10] [%] | inhibition [7] | inhibition [8]
O=S(=O)(NCCc1ccccn1)c1cccs1 | 99 | 93% (inactive) | 99% (inactive) | 97.4% (inactive) | 101% (inactive) | 2.29% (inactive) | 98.3 | 101 | -7.07% (inactive) | 4.1% (inactive)
CCNC(=O)N1c2ccc(OCC)cc2C(C)=CC1(C)C | 95.5 | 99.5% (inactive) | 95.5% (inactive) | 106% (inactive) | 89.3% (inactive) | -1.44% (inactive) | 90.8 | 89.3 | -7.76% (inactive) | -1.15% (inactive)
CCn1c(SCC(=O)Nc2nccs2)nnc1-c1ccncc1 | 101 | 63.5% (inactive) | 101% (inactive) | 87% (inactive) | 84.8% (inactive) | -2.34% (inactive) | 87.1 | 84.8 | -2.11% (inactive) | 2.7% (inactive)
CN(CC(=O)NCCC1=CCCCC1)S(=O)(=O)c1ccc2c(c1)CCC(=O)N2 | 79 | 113% (inactive) | 79% (inactive) | 91.3% (inactive) | 110% (inactive) | 18% (inactive) | 91.7 | 110 | -2.27% (inactive) | -1.48% (inactive)
CC(=O)Nc1ccc(S(=O)(=O)NCC(C)NS(=O)(=O)c2ccc(NC(C)=O)cc2)cc1 (stereo not given) | 106 | 114% (inactive) | 106% (inactive) | 94.5% (inactive) | 98.6% (inactive) | 3.06% (inactive) | 95.5 | 98.6 | 0.13% (inactive) | -1.27% (inactive)
Cc1cc(NC(c2cccnc2)c2c(C)[nH]c3ccccc23)no1 (stereo not given) | 97 | 76% (inactive) | 97% (inactive) | 85.1% (inactive) | 89% (inactive) | -8.09% (inactive) | 97 | 89 | -5.6% (inactive) | 3.61% (inactive)
O=c1c2cc(N3CCOCC3)ccc2[nH]c(=S)n1CCCN1CCCCC1 | 83.5 | 93.5% (inactive) | 83.5% (inactive) | 84.9% (inactive) | 95.9% (inactive) | 4.74% (inactive) | 91.2 | 95.9 | -4.59% (inactive) | -8.36% (inactive)
c1ccc(CCc2nc(-c3cccnc3)no2)cc1 | 86.5 | 73% (inactive) | 86.5% (inactive) | 108% (inactive) | 92.9% (inactive) | 1.11% (inactive) | 91.8 | 92.9 | -4.27% (inactive) | 1.31% (inactive)
Cn1c(SCc2nnc3n2CCCCC3)nc2ccccc21 | 103 | 98.5% (inactive) | 103% (inactive) | 98.3% (inactive) | 98.2% (inactive) | 4.2% (inactive) | 94 | 98.2 | -6.67% (inactive) | 2.54% (inactive)
CCn1c(Cc2ccc(OC)cc2)nnc1SCC(=O)Nc1cccc(C(=O)OC)c1 | 89.5 | 86.5% (inactive) | 89.5% (inactive) | 85.8% (inactive) | 103% (inactive) | 7.12% (inactive) | 95.7 | 103 | -1.45% (inactive) | -2.86% (inactive)
CCCCC(c1nnnn1C1CCCC1)N1CCN(C2CCCCC2)CC1 (stereo not given) | 81.5 | 74% (inactive) | 81.5% (inactive) | 106% (inactive) | 92.7% (inactive) | 20.4% (inactive) | 72.2 | 92.7 | -6.62% (inactive) | 1.83% (inactive)
O=C(NCc1cccs1)C1CC(=O)N(c2ccccc2)C1 (stereo not given) | 96.5 | 105% (inactive) | 96.5% (inactive) | 123% (inactive) | 111% (inactive) | 9.26% (inactive) | 101 | 111 | -0.13% (inactive) | -2.3% (inactive)
CCOc1ccc2[nH]c(=O)c(CN(Cc3nnnn3CCc3ccccc3)CC3CCCO3)cc2c1 (stereo not given) | 78.5 | 89% (inactive) | 78.5% (inactive) | 90.6% (inactive) | 78.7% (inactive) | 21.2% (inactive) | 57.5 | 78.7 | -5.34% (inactive) | -11.6% (inactive)
CCOC(=O)c1ccc(NC(=O)COc2ccc(-n3cnnn3)cc2)cc1 | 124 | 95% (inactive) | 124% (inactive) | 96.8% (inactive) | 89% (inactive) | 1.81% (inactive) | 87.2 | 89 | -4.13% (inactive) | -1.43% (inactive)
Cc1c(C2Nc3ccccc3NC3=C2C(=O)CC(C)(C)C3)cnn1C (stereo not given) | 112 | 107% (inactive) | 112% (inactive) | 93% (inactive) | 89.2% (inactive) | 0.765% (inactive) | 88.4 | 89.2 | -4.38% (inactive) | -5.87% (inactive)
O=C(CSc1nnnn1C1CCCC1)Nc1cccc(NC(=O)c2ccco2)c1 | 91.5 | 98.5% (inactive) | 91.5% (inactive) | 96.7% (inactive) | 110% (inactive) | 13.4% (inactive) | 97 | 110 | -0.39% (inactive) | -2.17% (inactive)
CCOC(=O)c1ccccc1NC(=O)N1CCn2c(C)ccc2C1CC (stereo not given) | 107 | 88% (inactive) | 107% (inactive) | 103% (inactive) | 84.8% (inactive) | 1.62% (inactive) | 83.2 | 84.8 | -4.46% (inactive) | -4.92% (inactive)
Cc1noc(COc2ccccc2OCC(O)CNC(C)(C)C)n1 (stereo not given) | 101 | 89% (inactive) | 101% (inactive) | 103% (inactive) | 97% (inactive) | 7.13% (inactive) | 89.9 | 97 | -5.21% (inactive) | -9.37% (inactive)
Nc1nc(CN2CCN(Cc3ccc4c(c3)OCO4)CC2)nc(Nc2ccccc2)n1 | 102 | 92.5% (inactive) | 102% (inactive) | 114% (inactive) | 97.4% (inactive) | 13% (inactive) | 84.4 | 97.4 | -2.76% (inactive) | 5.48% (inactive)
CCOc1ccc(N(CC(=O)NC2CCCC2)S(=O)(=O)c2c(C)[nH]c(=O)[nH]c2=O)cc1 | 87 | 104% (inactive) | 87% (inactive) | 96.4% (inactive) | 101% (inactive) | 17.2% (inactive) | 83.4 | 101 | 0.4% (inactive) | -3.28% (inactive)
Cc1cc(C(=O)Nc2ccccc2C#N)n(-c2ccccc2)n1 | 97.5 | 100% (inactive) | 97.5% (inactive) | 92.8% (inactive) | 93.9% (inactive) | -3.06% (inactive) | 97 | 93.9 | 2.93% (inactive) | 0% (inactive)
Cn1nnnc1SCSc1nnnn1C | 84 | 83% (inactive) | 84% (inactive) | 95.5% (inactive) | 96.9% (inactive) | 7.5% (inactive) | 89.4 | 96.9 | -5% (inactive) | -0.95% (inactive)
O=c1oc2ccccc2n1CCn1c2ccccc2c2nc3ccccc3nc21 | 85 | 96% (inactive) | 85% (inactive) | 53.2% (inactive) | 34.2% (active) | -3.67% (inactive) | 37.8 | 34.2 | -1.05% (inactive) | -3.71% (inactive)
COc1ccc(OC)c(C2=NOC(C(=O)Nc3cccnc3)C2)c1 (stereo not given) | 78.5 | 82% (inactive) | 78.5% (inactive) | 102% (inactive) | 88.9% (inactive) | 5.72% (inactive) | 83.2 | 88.9 | -1.97% (inactive) | 1.09% (inactive)
COc1ccc(CN(CC(=O)NCc2ccco2)C(=O)CCC(=O)Nc2nccs2)cc1 | 96 | 104% (inactive) | 96% (inactive) | 85.5% (inactive) | 101% (inactive) | 11% (inactive) | 89.6 | 101 | 1.22% (inactive) | -2.13% (inactive)
Cc1ccnc(NC(=O)CCC(=O)N(CC(=O)NC2CCCCC2)c2cccc(C)c2C)c1 | 92.5 | 97.5% (inactive) | 92.5% (inactive) | 92.1% (inactive) | 86.7% (inactive) | -7.79% (inactive) | 94.5 | 86.7 | 0% (inactive) | 22.6% (inactive)
CCN(CC)c1ccc(/C=N/n2nnnc2N)c(O)c1 | 119 | 80% (inactive) | 119% (inactive) | 57.6% (inactive) | 14.4% (active) | -42.7% (inactive) | 57.2 | 14.4 | 0.52% (inactive) | -1.15% (inactive)
